Results as given in ChEMBL document CHEMBL4028913, “Discovery of Novel Potent VEGFR-2 Inhibitors Exerting Significant Antiproliferative Activity against Cancer Cell Lines” (J Med Chem, 2018).
The source made the active and inactive calls. The rule behind the calls is not given here.

Assays:
CCRF-CEM = experiment: Cytotoxicity against human CCRF-CEM cells after 48 hrs by SRB assay; type: functional
Procedure, shortened: (§1)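 NCI-60 panel; cells grown in RPMI 1640 with 5% FBS and 2 mM L-glutamine, plated at 5000–40 000 cells/well by doubling time, preincubated 24 h (37 °C, 5% CO2). Drug added at five concentrations, 1-log steps from 10−4 to 10−8 M, for 48 h. Fixed with TCA, stained with 0.4% SRB, absorbance read at 515 nm. Percent growth computed against time-zero and untreated controls; GI50, TGI and LC50 derived.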

K562 = experiment: Cytotoxicity against human K562 cells after 48 hrs by SRB assay; type: functional; details: K562, 48 h; procedure, shortened: as §1
EKVX = experiment: Cytotoxicity against human EKVX cells after 48 hrs by SRB assay; type: functional; procedure, shortened: as §1
NCI-H460 = experiment: Cytotoxicity against human NCI-H460 cells after 48 hrs by SRB assay; type: functional; details: NCI-H460, 48 h; procedure, shortened: as §1
HCC 2998 = experiment: Cytotoxicity against human HCC2998 cells after 48 hrs by SRB assay; type: functional; details: HCC 2998, 48 h; procedure, shortened: as §1
HCT-15 = experiment: Cytotoxicity against human HCT15 cells after 48 hrs by SRB assay; type: functional; details: HCT-15, 48 h; procedure, shortened: as §1
KM12 = experiment: Cytotoxicity against human KM12 cells after 48 hrs by SRB assay; type: functional; details: KM12, 48 h; procedure, shortened: as §1
SW-620 = experiment: Cytotoxicity against human SW620 cells after 48 hrs by SRB assay; type: functional; details: SW-620, 48 h
Procedure, shortened: (§2)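 NCI-60 panel, five doses at 1-log steps from 10−4 to 10−8 M. Cells grown in RPMI 1640 with 5% FBS and 2 mM L-glutamine, seeded at 5000–40 000 cells/well and preincubated 24 h. Tz plates were TCA-fixed at drug addition. Drug exposure 48 h at 37 °C, then TCA fixation, 0.4% SRB stain and absorbance at 515 nm. GI50 taken from percent growth relative to Tz and control.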

OVCAR-4 = experiment: Cytotoxicity against human OVCAR4 cells after 48 hrs by SRB assay; type: functional; details: OVCAR-4, 48 h; procedure, shortened: as §1
A498 = experiment: Cytotoxicity against human A498 cells after 48 hrs by SRB assay; type: functional; details: A498, 48 h; procedure, shortened: as §1
RXF 393 = experiment: Cytotoxicity against human RXF393 cells after 48 hrs by SRB assay; type: functional; details: RXF 393, 48 h; procedure, shortened: as §1
UO-31 = experiment: Cytotoxicity against human UO31 cells after 48 hrs by SRB assay; type: functional; details: UO-31, 48 h; procedure, shortened: as §2
MDA-MB-231 = experiment: Cytotoxicity against human MDA-MB-231 cells after 48 hrs by SRB assay; type: functional; details: MDA-MB-231, 48 h; procedure, shortened: as §1
Hs-578T = experiment: Cytotoxicity against human Hs 578T cells after 48 hrs by SRB assay; type: functional; procedure, shortened: as §1
T47D = experiment: Cytotoxicity against human T47D cells after 48 hrs by SRB assay; type: functional; procedure, shortened: as §2
[1] = Potency index, ratio of sorafenib TGI to test compound TGI for human renal cancer cells; type: functional, Renal cancer cell
[2] = Potency index, ratio of sorafenib GI50 to test compound GI50 for human non-small cell lung cancer cells; type: functional
Procedure, shortened: (§3)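 GI50 is the concentration giving 50% reduction in net protein increase relative to control. Potency index is the reference-drug GI50 divided by the test-compound GI50.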

[3] = Potency index, ratio of sorafenib GI50 to test compound GI50 for human ovarian cancer cells; type: functional, Ovarian cancer cell; procedure, shortened: as §3
[4] = Potency index, ratio of sunitinib GI50 to test compound GI50 for human non-small cell lung cancer cells; type: functional
[5] = Potency index, ratio of sunitinib GI50 to test compound GI50 for human ovarian cancer cells; type: functional, Ovarian cancer cell
[6] = Potency index, ratio of sorafenib GI50 to test compound GI50 for human CNS cancer cells; type: functional, CNS cancer cell; procedure, shortened: as §3
[7] = Potency index, ratio of sorafenib GI50 to test compound GI50 for human prostate cancer cells; type: functional, Prostate cancer cell; procedure, shortened: as §3
[8] = Potency index, ratio of sunitinib GI50 to test compound GI50 for human prostate cancer cells; type: functional, Prostate cancer cell
NCI/ADR-RES = experiment: Potency index, ratio of sunitinib GI50 to test compound GI50 for human NCI-ADR-RES cells; type: functional; procedure, shortened: as §3
[9] = Potency index, ratio of test compound LC50 to sunitinib LC50 for human prostate cancer cells; type: functional, Prostate cancer cell
[10] = target: Vascular endothelial growth factor receptor 2 (Homo sapiens, UniProt P35968); experiment: Inhibition of VEGFR2 in human prostate cancer cells assessed as decrease in Akt activation at 10 uM relative to control
[11] = target: Fibroblast growth factor receptor 4 (Homo sapiens) (UniProt P22455); experiment: Inhibition of human FGFR4 at 0.5 uM relative to control
[12] = target: Ephrin type-A receptor 3 (Homo sapiens) (UniProt P29320); experiment: Inhibition of human EPHA3 at 0.5 uM relative to control
[13] = target: Ephrin type-A receptor 4 (Homo sapiens) (UniProt P54764); experiment: Inhibition of human EPHA4 at 0.5 uM relative to control
[14] = target: Ephrin type-A receptor 7 (Homo sapiens) (UniProt Q15375); experiment: Inhibition of human EPHA7 at 0.5 uM relative to control
Homo sapiens = species on record: Homo sapiens; experiment: Inhibition of human PDGFR at 0.5 uM relative to control
[15] = target: Tyrosine-protein kinase HCK (Homo sapiens) (UniProt P08631); experiment: Inhibition of human HCK at 0.5 uM relative to control
[16] = target: STE20-like serine/threonine-protein kinase (Homo sapiens) (UniProt Q9H2G2); experiment: Inhibition of human SLK at 0.5 uM relative to control
[17] = target: Tyrosine-protein kinase ABL1 (Homo sapiens) (UniProt P00519); details: at 0.5 µM
[18] = target: Mitogen-activated protein kinase kinase kinase 7 (Homo sapiens) (UniProt O43318); experiment: Inhibition of human TAK1 at 0.5 uM relative to control
[19] = read-out: LC50 (the source's name)

Chain of Fibroblast growth factor receptor 4 (Homo sapiens) (P22455 22-802 limits assumed): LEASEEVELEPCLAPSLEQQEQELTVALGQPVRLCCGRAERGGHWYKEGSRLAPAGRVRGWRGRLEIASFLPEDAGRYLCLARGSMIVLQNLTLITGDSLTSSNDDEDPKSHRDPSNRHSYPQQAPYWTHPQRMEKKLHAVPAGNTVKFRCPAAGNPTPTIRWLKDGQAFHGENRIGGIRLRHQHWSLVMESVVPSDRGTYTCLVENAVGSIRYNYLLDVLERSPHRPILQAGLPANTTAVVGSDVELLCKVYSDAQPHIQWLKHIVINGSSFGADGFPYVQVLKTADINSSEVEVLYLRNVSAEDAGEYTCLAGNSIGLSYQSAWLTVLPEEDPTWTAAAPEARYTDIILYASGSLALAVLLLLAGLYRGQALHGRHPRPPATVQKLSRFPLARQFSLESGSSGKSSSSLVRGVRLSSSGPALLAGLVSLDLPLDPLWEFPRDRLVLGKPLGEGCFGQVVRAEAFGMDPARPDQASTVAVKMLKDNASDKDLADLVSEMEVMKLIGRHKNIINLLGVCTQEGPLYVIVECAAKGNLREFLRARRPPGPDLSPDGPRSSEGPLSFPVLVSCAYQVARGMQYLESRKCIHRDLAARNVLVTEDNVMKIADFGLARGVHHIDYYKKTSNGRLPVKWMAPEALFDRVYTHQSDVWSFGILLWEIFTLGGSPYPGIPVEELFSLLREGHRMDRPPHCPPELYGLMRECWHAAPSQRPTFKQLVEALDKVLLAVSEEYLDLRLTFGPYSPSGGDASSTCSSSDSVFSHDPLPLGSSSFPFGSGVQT
Chain of Ephrin type-A receptor 7 (Homo sapiens) (Q15375 28-998 limits assumed): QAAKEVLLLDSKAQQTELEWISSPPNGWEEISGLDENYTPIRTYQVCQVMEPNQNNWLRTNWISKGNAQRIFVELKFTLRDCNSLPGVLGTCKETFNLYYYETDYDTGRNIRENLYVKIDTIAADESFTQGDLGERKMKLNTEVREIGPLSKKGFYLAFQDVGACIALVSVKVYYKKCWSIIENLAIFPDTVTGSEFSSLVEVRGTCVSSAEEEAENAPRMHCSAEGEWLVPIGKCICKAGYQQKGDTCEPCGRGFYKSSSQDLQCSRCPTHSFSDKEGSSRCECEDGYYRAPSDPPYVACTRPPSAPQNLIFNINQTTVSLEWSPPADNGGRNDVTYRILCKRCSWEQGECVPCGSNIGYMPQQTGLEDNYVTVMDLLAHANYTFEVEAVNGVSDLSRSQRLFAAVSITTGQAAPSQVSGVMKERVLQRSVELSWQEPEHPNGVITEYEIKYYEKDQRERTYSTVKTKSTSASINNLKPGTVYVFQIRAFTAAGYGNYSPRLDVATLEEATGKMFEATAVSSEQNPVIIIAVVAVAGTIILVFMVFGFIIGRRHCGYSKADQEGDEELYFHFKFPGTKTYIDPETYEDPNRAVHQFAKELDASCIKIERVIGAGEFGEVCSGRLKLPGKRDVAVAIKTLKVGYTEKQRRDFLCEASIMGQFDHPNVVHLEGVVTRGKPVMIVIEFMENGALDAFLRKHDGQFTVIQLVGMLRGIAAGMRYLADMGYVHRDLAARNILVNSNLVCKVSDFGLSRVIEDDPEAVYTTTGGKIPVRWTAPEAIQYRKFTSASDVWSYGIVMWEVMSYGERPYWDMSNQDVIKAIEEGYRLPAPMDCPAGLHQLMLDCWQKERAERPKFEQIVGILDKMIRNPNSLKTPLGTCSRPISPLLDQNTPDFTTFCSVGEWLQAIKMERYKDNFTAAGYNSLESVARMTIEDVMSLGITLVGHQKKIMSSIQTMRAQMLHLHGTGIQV
Chain of Tyrosine-protein kinase HCK (Homo sapiens) (P08631 2-526 limits assumed): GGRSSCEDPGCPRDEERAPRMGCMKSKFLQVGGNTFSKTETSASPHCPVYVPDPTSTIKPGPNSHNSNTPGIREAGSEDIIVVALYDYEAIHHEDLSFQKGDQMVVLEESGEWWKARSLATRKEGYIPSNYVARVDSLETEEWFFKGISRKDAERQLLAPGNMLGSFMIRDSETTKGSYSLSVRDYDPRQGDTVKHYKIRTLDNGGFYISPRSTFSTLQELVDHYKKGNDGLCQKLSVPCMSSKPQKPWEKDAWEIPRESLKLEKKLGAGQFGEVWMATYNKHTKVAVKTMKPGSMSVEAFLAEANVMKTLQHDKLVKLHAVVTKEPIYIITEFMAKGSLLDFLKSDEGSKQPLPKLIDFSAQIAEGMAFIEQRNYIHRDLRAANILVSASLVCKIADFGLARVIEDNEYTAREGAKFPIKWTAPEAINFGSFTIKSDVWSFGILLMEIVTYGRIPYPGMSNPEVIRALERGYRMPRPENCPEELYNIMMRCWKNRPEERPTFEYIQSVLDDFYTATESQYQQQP
Chain of Ephrin type-A receptor 4 (Homo sapiens) (P54764 whole entry): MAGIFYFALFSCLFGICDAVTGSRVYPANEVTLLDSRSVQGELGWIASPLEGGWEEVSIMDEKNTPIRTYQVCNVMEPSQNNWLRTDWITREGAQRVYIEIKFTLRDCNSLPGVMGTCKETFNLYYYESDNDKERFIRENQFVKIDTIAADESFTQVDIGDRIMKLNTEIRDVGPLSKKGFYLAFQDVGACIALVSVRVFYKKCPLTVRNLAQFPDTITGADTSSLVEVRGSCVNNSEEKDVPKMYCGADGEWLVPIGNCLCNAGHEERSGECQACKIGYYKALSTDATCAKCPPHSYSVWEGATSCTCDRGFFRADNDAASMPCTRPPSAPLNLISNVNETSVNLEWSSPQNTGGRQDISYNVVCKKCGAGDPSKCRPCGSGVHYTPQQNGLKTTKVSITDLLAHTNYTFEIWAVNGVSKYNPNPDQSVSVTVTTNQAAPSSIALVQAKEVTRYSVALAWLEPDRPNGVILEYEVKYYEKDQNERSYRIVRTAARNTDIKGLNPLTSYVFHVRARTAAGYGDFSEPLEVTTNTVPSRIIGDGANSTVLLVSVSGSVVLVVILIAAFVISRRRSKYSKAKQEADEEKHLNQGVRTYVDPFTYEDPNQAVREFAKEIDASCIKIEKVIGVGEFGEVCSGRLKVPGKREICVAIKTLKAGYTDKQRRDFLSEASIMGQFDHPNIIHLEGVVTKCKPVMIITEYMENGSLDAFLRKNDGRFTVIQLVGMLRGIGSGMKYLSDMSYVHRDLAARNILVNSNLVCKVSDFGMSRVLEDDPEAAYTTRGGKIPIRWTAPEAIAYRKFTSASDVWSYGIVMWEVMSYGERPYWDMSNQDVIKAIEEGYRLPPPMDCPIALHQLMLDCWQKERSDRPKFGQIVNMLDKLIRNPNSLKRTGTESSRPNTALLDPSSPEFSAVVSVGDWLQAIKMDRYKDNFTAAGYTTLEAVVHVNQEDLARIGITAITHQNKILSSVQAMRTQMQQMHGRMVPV
Chain of Ephrin type-A receptor 3 (Homo sapiens) (P29320 whole entry): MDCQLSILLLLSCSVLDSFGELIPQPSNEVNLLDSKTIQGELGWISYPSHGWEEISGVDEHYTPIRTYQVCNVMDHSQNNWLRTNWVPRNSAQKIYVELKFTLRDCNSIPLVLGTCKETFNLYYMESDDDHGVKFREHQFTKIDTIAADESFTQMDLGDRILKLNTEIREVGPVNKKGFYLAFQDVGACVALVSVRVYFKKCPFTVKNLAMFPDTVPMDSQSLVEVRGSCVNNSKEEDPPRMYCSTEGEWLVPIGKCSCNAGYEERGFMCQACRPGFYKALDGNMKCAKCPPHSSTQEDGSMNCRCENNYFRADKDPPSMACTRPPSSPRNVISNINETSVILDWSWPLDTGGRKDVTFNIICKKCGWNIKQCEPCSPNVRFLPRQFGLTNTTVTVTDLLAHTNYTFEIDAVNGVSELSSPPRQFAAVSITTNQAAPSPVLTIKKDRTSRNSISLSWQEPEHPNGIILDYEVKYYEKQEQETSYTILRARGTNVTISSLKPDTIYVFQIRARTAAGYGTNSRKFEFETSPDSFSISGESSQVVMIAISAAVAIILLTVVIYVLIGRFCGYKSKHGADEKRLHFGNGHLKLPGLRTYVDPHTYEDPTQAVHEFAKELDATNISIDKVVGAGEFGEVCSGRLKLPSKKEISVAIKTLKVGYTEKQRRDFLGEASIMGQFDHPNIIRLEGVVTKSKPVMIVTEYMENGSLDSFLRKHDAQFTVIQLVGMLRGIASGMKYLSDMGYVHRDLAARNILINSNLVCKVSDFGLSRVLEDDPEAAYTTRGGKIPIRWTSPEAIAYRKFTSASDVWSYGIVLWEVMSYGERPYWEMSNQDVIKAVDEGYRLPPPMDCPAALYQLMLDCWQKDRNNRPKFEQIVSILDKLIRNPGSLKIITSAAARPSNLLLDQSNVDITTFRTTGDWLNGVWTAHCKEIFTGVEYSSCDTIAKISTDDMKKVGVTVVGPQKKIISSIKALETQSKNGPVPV
Chain of Mitogen-activated protein kinase kinase kinase 7 (Homo sapiens) (O43318 whole entry, looked up): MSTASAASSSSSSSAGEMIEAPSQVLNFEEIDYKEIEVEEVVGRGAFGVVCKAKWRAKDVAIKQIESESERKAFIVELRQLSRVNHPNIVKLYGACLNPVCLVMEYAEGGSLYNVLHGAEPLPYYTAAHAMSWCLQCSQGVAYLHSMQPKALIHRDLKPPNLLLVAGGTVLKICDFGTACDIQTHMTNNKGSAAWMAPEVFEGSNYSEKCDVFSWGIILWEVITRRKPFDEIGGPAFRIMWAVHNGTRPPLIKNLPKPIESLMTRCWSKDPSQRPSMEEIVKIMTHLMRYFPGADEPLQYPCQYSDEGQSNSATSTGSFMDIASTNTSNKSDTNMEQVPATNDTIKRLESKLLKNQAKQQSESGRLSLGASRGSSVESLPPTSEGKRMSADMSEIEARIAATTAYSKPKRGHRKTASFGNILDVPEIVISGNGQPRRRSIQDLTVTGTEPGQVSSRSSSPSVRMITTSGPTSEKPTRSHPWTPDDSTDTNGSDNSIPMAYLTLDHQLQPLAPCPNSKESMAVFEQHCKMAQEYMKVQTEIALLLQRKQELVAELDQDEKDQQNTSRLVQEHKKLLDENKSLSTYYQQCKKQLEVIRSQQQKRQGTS

COc1cc2ncnc(Oc3ccc(NC(=O)Nc4ccc(CN5CCOCC5)c(C(F)(F)F)c4)c4ccccc34)c2cc1OC
GI50 (CCRF-CEM): 1.17 µM
TGI (CCRF-CEM): 40.7 µM
CC50 (CCRF-CEM; [19]): > 100 µM
GI50 (K562): < 0.01 µM
TGI (K562): 1.12 µM
CC50 (K562; [19]): 95.5 µM
GI50 (EKVX): 0.45 µM
TGI (EKVX): 6.46 µM
CC50 (EKVX; [19]): 67.6 µM
GI50 (NCI-H460): 1.41 µM
TGI (NCI-H460): 4.27 µM
CC50 (NCI-H460; [19]): 25.7 µM
GI50 (HCC 2998): 5.25 µM
TGI (HCC 2998): 20.9 µM
CC50 (HCC 2998; [19]): 75.9 µM
GI50 (HCT-15): 1 µM
TGI (HCT-15): 5.13 µM
CC50 (HCT-15; [19]): 28.2 µM
GI50 (KM12): 0.2 µM
TGI (KM12): 2.51 µM
CC50 (KM12; [19]): > 100 µM
GI50 (SW-620): 1.1 µM
TGI (SW-620): 11.8 µM
CC50 (SW-620; [19]): > 100 µM
GI50 (OVCAR-4): 0.12 µM
TGI (OVCAR-4): 10.5 µM
CC50 (OVCAR-4; [19]): 35.5 µM
GI50 (A498): 0.05 µM
TGI (A498): 0.52 µM
CC50 (A498; [19]): 30.9 µM
GI50 (RXF 393): 1.05 µM
TGI (RXF 393): 7.08 µM
CC50 (RXF 393; [19]): 29.5 µM
GI50 (UO-31): 0.2 µM
TGI (UO-31): 10.2 µM
CC50 (UO-31; [19]): 38 µM
GI50 (MDA-MB-231): 1.15 µM
TGI (MDA-MB-231): 7.94 µM
CC50 (MDA-MB-231; [19]): 42.7 µM
GI50 (Hs-578T): 1.12 µM
TGI (Hs-578T): 9.33 µM
CC50 (Hs-578T; [19]): > 100 µM
GI50 (T47D): 0.25 µM
TGI (T47D): 4.27 µM
CC50 (T47D; [19]): > 100 µM
Ratio [1]: 3.2
RatioGI50 [2]: 3.9 - 9.5
RatioGI50 [3]: 3.9 - 9.5
RatioGI50 [4]: 5 - 7.7
RatioGI50 [5]: 5 - 7.7
RatioGI50 [6]: 1.6 - 2.9
RatioGI50 [7]: 1.6
RatioGI50 [8]: 1.5
RatioGI50 (NCI/ADR-RES): 6.9
RatioLC50 [9]: 1.7
inhibition [10]: < 20%
inhibition [11]: > 96%
inhibition [12]: Active
inhibition [13]: Active
inhibition [14]: Active
inhibition (Homo sapiens): Active
inhibition [15]: Active
inhibition [16]: Active
inhibition [17]: Active
inhibition [18]: Active
